Laboratory results published in ChEMBL document CHEMBL1129062, “6- and 7-substituted 2-[2'-(dimethylamino)ethyl]-1,2-dihydro-3H-dibenz[de,h] isoquinoline-1,3-diones: synthesis, nucleophilic displacements, antitumor activity, and quantitative structure-activity relationships” (J Med Chem, 1996).
The source made the active and inactive calls. The calls are words filed in the database; no cut-off is given here.

Tests used:
OVCAR-3 = test: Inhibitory activity against OVCAR-3 cell line; format: functional, cell-based; details: Homo sapiens
L1210 [1] = test: Compound was tested against L1210 leukemia at % increase in life span (ILS) in mice at 8 mg/kg dosage; Not active; format: functional, organism-based; set-up: dose 8 mg/kg; details: Mus musculus
A549 [2] = test: Compound tested against A549 lung carcinoma in the sulforhodamine B assay.; format: functional, cell-based; details: Homo sapiens
Procedure, shortened: (§1)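 Sulforhodamine B assay. Cells plated at 50 000/well; drug added on day 2 at 10^1–10^-5 μg/mL in half-log steps from DMSO stock diluted in PBS, final DMSO ≤0.1%. After 8-day exposure at 37 °C, cells fixed with TCA at 4 °C for 1 h and stained 30 min with 0.4% SRB. Dye solubilized in 10 mM Tris and OD read at 564 nm. Six wells per concentration; IC50 averaged.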

UACC-375 = test: Inhibitory activity against […] cell line; format: functional, cell-based; details: Homo sapiens
WiDr [3] = test: Compound tested against WiDr colon (sensitive) in the sulforhodamine B assay.; format: functional, cell-based; details: Homo sapiens; procedure, shortened: as §1
[4] = An average for IC50 values in the two solid tumor cell lines and sensitive L1210 leukemia cell line.; format: functional, cell-based
L1210 [5] = test: Inhibitory activity against sensitive L1210 cell lines; format: functional, cell-based; details: Mus musculus
Rattus norvegicus [6] = species on record: Rattus norvegicus; test: Cardiotoxicity by a neonatal rat heart myocyte assay; format: toxicity
Procedure, shortened: (§2)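 Neonatal rat heart myocytes exposed to drug for 1 h. Read-out is the ATP/protein ratio relative to untreated control myocytes. IC50 is the 1-h concentration that reduces this ratio to 50% of control.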

Tumor cell line = test: An average for IC50 values in the two solid tumor cell lines.; format: functional, cell-based
MCF7 [7] = test: Tested against […] breast carcinoma (mitoxantrone resistant)cell line in the sulforhodamine B assay.; format: functional, cell-based; details: Homo sapiens; procedure, shortened: as §1
[8] = Toxicity ratio determined by the quotient of IC50 values in the myocytes divided by the average value in the three tumor lines.; format: functional
Procedure, shortened: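 Ratio is the myocyte cardiotoxicity IC50 (1-h exposure, ATP/protein ratio versus untreated myocytes) divided by the mean IC50 in sensitive L1210 and the two human tumor lines, measured with continuous exposure.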

L1210 [9] = test: Inhibitory activity against resistant murine leukemia L1210 cell lines.; format: functional, cell-based; details: Mus musculus
WiDr [10] = test: Compound tested against WiDr colon carcinoma (resistant) in the sulforhodamine B assay.; format: functional, cell-based; details: Homo sapiens; procedure, shortened: as §1
MCF7 [11] = test: Tested against […] breast carcinoma (doxorubicin resistant) cell line in the sulforhodamine B assay.; format: functional, cell-based; details: Homo sapiens; procedure, shortened: as §1
MCF7 [12] = test: Tested against […] breast carcinoma (sensitive) cell line in the sulforhodamine B assay.; format: functional, cell-based; details: Homo sapiens; procedure, shortened: as §1
WiDr [13] = test: Compound was tested against WiDr colon (sensitive) cell line in the sulforhodamine B assay.; format: functional, cell-based; details: Homo sapiens; procedure, shortened: as §1
A549 [14] = test: Compound was tested against A549 lung carcinoma cell line in the sulforhodamine B assay.; format: functional, cell-based; details: Homo sapiens; procedure, shortened: as §1
WiDr [15] = test: Compound tested against WiDr colon carcinoma (resistant)cell line in the sulforhodamine B assay.; format: functional, cell-based; details: Homo sapiens; procedure, shortened: as §1
L1210 [16] = test: Compound was tested against L1210 leukemia at % increase in life span (ILS) in mice at 1.6 mg/kg dosage.; format: functional; details: Mus musculus
Procedure, shortened: (§3)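 Male DBA/2J mice, 10 per group, inoculated ip on day 0 with 10^6 freshly harvested leukemia cells. Compound given ip in equal doses on days 1, 5 and 9; controls received saline ip on the same days. Highest dose set 10% below the acute LD10. %ILS = 100 × (treated − control)/control, using median life span per group; value reported at highest nontoxic dose.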

WiDr [17] = test: Tested against WiDr colon carcinoma (resistant) in the sulforhodamine B assay.; format: functional, cell-based; details: Homo sapiens; procedure, shortened: as §1
P388 [18] = test: Compound was tested against P388 leukemia at % increase in life span (ILS) in mice at 1.6 mg/kg dosage.; format: functional; details: Mus musculus; procedure, shortened: as §3
B16 [19] = test: Compound was tested against sc B16 melanoma at % tumor growth inhibition(TGI) in mice at 3.2 mg/kg dosage.; format: functional; details: Mus musculus, route subcutaneous, read-out: TGI
A549 [20] = test: Tested against A549 lung carcinoma in the sulforhodamine B assay.; format: functional, cell-based; details: Homo sapiens; procedure, shortened: as §1
WiDr [21] = test: Tested against WiDr colon (sensitive) in the sulforhodamine B assay.; format: functional, cell-based; details: Homo sapiens; procedure, shortened: as §1
WiDr [22] = test: Compound was tested against WiDr colon carcinoma (resistant) in the sulforhodamine B assay.; format: functional, cell-based; details: Homo sapiens; procedure, shortened: as §1
P388 [23] = test: Compounds was tested against P388 leukemia at % increase in life span (ILS) in mice at 4.5 mg/kg dosage.; format: functional; details: Mus musculus; procedure, shortened: as §3
B16 [24] = test: Compound was tested against sc B16 melanoma at % tumor growth inhibition(TGI) in mice at 4 mg/kg dosage.; format: functional; details: Mus musculus, route subcutaneous, read-out: TGI
L1210 [25] = test: Compound was tested against L1210 leukemia at % increase in life span (ILS) in mice at 5 mg/kg dosage.; format: functional; details: Mus musculus; procedure, shortened: as §3
B16 [26] = test: Compound was tested against sc B16 melanoma cell line in mice at 15 mg/kg dosage.; format: functional; details: Mus musculus, route subcutaneous, read-out: TGI
A549 [27] = test: Compound was tested against A549 lung cancer cell line in the sulforhodamine B assay.; format: functional, cell-based; details: Homo sapiens; procedure, shortened: as §1
WiDr [28] = test: Compound was tested against WiDr colon carcinoma (resistant)cell line in the sulforhodamine B assay.; format: functional, cell-based; details: Homo sapiens; procedure, shortened: as §1
L1210 [29] = test: Compound was tested against L1210 leukemia cell line in mice at 15 mg/kg dosage.; format: functional; details: Mus musculus; procedure, shortened: as §3
P388 [30] = test: Compound was tested against P388 leukemia cell line in mice at 15 mg/kg dosage.; format: functional; details: Mus musculus; procedure, shortened: as §3
B16 [31] = test: Compound were tested against sc B16 melanoma at % tumor growth inhibition(TGI) in mice at 3 mg/kg dosage.; format: functional; details: Mus musculus, route subcutaneous, read-out: TGI
P388 [32] = test: Compound was tested against P388 leukemia at % increase in life span (ILS) in mice at 3 mg/kg dosage.; format: functional; details: Mus musculus; procedure, shortened: as §3
B16 [33] = test: Compound was tested against sc B16 melanoma at % tumor growth inhibition(TGI) in mice at 6 mg/kg dosage; no palpable tumor; format: functional; details: Mus musculus, route subcutaneous, read-out: TGI
L1210 [34] = test: Compound was tested against L1210 leukemia at % increase in life span (ILS) in mice at 8 mg/kg dosage.; format: functional; details: Mus musculus; procedure, shortened: as §3
P388 [35] = test: Compound was tested against P388 leukemia at % increase in life span (ILS) in mice at 5 mg/kg dosage.; format: functional; details: Mus musculus; procedure, shortened: as §3
P388 [36] = test: Compound was tested against P388 leukemia at % increase in life span (ILS) in mice at 15 mg/kg dosage.; format: functional; details: Mus musculus; procedure, shortened: as §3
[37] = test system: neonatal heart myocytes (Rattus norvegicus); test: Cardio toxicity was measured.
P388 [38] = test: Compound was tested against P388 leukemia at % increase in life span (ILS) in mice at 15 mg/kg dosage; Not active at highest dose tested (% ILS<25); format: functional, organism-based; set-up: dose 15 mg/kg; details: Mus musculus
Rattus norvegicus [39] = species on record: Rattus norvegicus; test: Compound was tested for Cardiotoxicity by a neonatal rat heart myocyte assay.; format: functional; procedure, shortened: as §2

Structure (SMILES)	IC50 (OVCAR-3) [nM]	IC50 (UACC-375) [nM]	IC50 [4] [nM]	IC50 (L1210 [5]) [nM]	IC50 (Rattus norvegicus [6]) [nM]	IC50 (Tumor cell line) [nM]	IC50 (MCF7 [7]) [nM]	Toxicity ratio [8]	IC50 (L1210 [9]) [nM]	IC50 (MCF7 [11]) [nM]	IC50 (MCF7 [12]) [nM]	IC50 (WiDr [17]) [nM]	IC50 (A549 [20]) [nM]	IC50 (WiDr [21]) [nM]	further results
CN(C)CCOc1ccc2c3c(c4ccccc4cc13)C(=O)N(CCN(C)C)C2=O	31	31	21	0.2	5440	31	3.9	262	1.3	8.9	3.9				ILS (L1210 [1]): inactive; IC50 (A549 [2]): 0.58 nM; IC50 (WiDr [3]): 2.4 nM; IC50 (WiDr [10]): 10 nM
CN(C)CCN1C(=O)c2ccc(I)c3cc4ccccc4c(c23)C1=O	416	416	416	416	43700	416	10	105	416	30	11				IC50 (WiDr [13]): 65 nM; IC50 (A549 [14]): 10 nM; IC50 (WiDr [15]): 620 nM
O=C1c2c(O)ccc(O)c2C(=O)c2c(NCCNCCO)ccc(NCCNCCO)c21 [MITOXANTRONE]			21	9.7	7740	27	41	368		72	8.7	488	3.1	8.1	ILS at 1.6 mg/kg (L1210 [16]): 150%; ILS at 1.6 mg/kg (P388 [18]): 200%; inhibition in vivo at 3.2 mg/kg (B16 [19]): 130%
COc1cccc2c1C(=O)c1c(O)c3c(c(O)c1C2=O)C[C@@](O)(C(=O)CO)C[C@@H]3O[C@H]1C[C@H](N)[C@H](O)[C@H](C)O1 [DOXORUBICIN]			61		10200	74								53	IC50 (WiDr [22]): 130 nM; ILS at 4.5 mg/kg (P388 [23]): 113%; inhibition in vivo at 4 mg/kg (B16 [24]): 120%; ILS at 5 mg/kg (L1210 [25]): 210%
CN(C)CCN1C(=O)c2cccc3cc4ccccc4c(c23)C1=O [AZONAFIDE]			45	7	1980	64	20	44		70	18				IC50 (WiDr [13]): 13 nM; inhibition in vivo at 15 mg/kg (B16 [26]): 74%; IC50 (A549 [27]): 10 nM; IC50 (WiDr [28]): 94 nM; ILS at 15 mg/kg (L1210 [29]): 72%; ILS at 15 mg/kg (P388 [30]): 79%
CN(C)CCNc1ccc2c3c(c4ccccc4cc13)C(=O)N(CCN(C)C)C2=O	63	11	25	0.04	4190	37	1.9	171	0.04	14	1	14	0.43	1.7	inhibition in vivo at 3 mg/kg (B16 [31]): 66%; ILS at 3 mg/kg (P388 [32]): 44%
CCOc1ccc2c3c(c4ccccc4cc13)C(=O)N(CCN(C)C)C2=O	0.8	19	9.3	8	1780	10	14	192	6.7	18	11	63	2.9	17	inhibition in vivo at 6 mg/kg (B16 [33]): > 100%; ILS at 8 mg/kg (L1210 [34]): 100%; ILS at 5 mg/kg (P388 [35]): 55%
CN(C)CCN1C(=O)c2cccc3cc(N)cc(c23)C1=O [AMONAFIDE]			1610		48400	2110		30							ILS at 15 mg/kg (P388 [36]): 88%
Cc1ccc2c3c(c4ccccc4cc13)C(=O)N(CCN(C)C)C2=O	217	141		6.8		179		8.1	27						IC50 [37]: 989 nM; ILS (P388 [38]): inactive; IC50 (Rattus norvegicus [39]): 989 nM
